Measured values from ChEMBL document CHEMBL1154237, “Influenza A (H(1)N(1)) Antiviral and Cytotoxic Agents from Ferula assa-foetida” (J Nat Prod, 2009).
≈ marks a conversion by molar mass, not a printed value.

Columns and labels:
[1] = test system: Influenza A virus; assay: Antiviral activity against Influenza A virus H1N1 infected in MDCK cells assessed as inhibition of virus-induced cytopathic effect after 3 days by XTT assay; assay type: functional, organism-based; details: 72 h
In short: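 MDCK cells, trypsinized and seeded at 1.0 × 10^5 cells/mL, grown 24 h at 35 °C, 5% CO2 in MEM with 2% FCS plus antibiotics. Virus added for 1 h, then test substances at several concentrations in triplicate. After 3 days at 35 °C, XTT added for 3 h and OD492/OD690 read.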

[2] = test system: HepG2; assay: Cytotoxicity against human HepG2 cells after 3 days by MTT assay; assay type: functional, cell-based; details: HepG2, 72 h
In short: (§1)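 Freshly trypsinized cells were seeded at 5000-10 000 cells/well, with compounds added from DMSO stock, and cultured 3 days. Attached cells were then incubated with MTT (0.5 mg/mL, 1 h), solubilized in DMSO, and absorbance read at 550 nm.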

[3] = test system: Ca9-22; assay: Cytotoxicity against human Ca9-22 cells after 3 days by MTT assay; assay type: functional, cell-based; details: Ca9-22, 72 h; in short: as §1
[4] = test system: MDA-MB-231; assay: Cytotoxicity against human MDA-MB-231 cells after 3 days by MTT assay; assay type: functional, cell-based; details: MDA-MB-231, 72 h; in short: as §1
[5] = test system: A549; assay: Cytotoxicity against human A549 cells after 3 days by MTT assay; assay type: functional, cell-based; details: A549, 72 h; in short: as §1
[6] = test system: MCF7; assay: Cytotoxicity against human MCF7 cells after 3 days by MTT assay; assay type: functional, cell-based; details: MCF7, 72 h; in short: as §1
[7] = Cytotoxicity against human Hep3B cells after 3 days by MTT assay; assay type: functional, cell-based, Hep 3B2; details: 72 h; in short: as §1

With CC1=CC(=O)[C@@H]2C(C)(C)C(=O)CC[C@@]2(C)[C@@H]1COc1ccc2ccc(=O)oc2c1 the IC50 [1] was 0.32 µg/mL (≈ 0.811 µM) and the IC90 [1] was 0.37 µg/mL (≈ 0.938 µM).
With C/C(=C\COc1ccc2ccc(=O)oc2c1)CC/C=C(\C)CC[C@@H](O)C(C)(C)O the IC50 [2] was > 20 µg/mL, the IC50 [3] was > 20 µg/mL and the IC50 [4] was > 20 µg/mL. It also gave an IC50 [5] of 11 µg/mL (≈ 27.4 µM), an IC50 [1] of 0.99 µg/mL (≈ 2.47 µM) and an IC90 [1] of 2.05 µg/mL (≈ 5.12 µM). For the same compound, the IC50 [6] was 14.3 µg/mL (≈ 35.6 µM) and the IC50 [7] was > 20 µg/mL.
In the case of CC(C)=CCC/C(C)=C/[C@@H](O)C/C(C)=C/COc1ccc2ccc(=O)oc2c1, the IC50 [1] was 0.36 µg/mL (≈ 0.941 µM) and the IC90 [1] was 0.62 µg/mL (≈ 1.62 µM).
With CC(=O)OC(CC=C(C)C)/C(C)=C/[C@@H](O)C/C(C)=C/COc1ccc2ccc(=O)oc2c1 (stereo partly drawn) the IC50 [2] was 15.6 µg/mL (≈ 35.4 µM), the IC50 [3] was 14.2 µg/mL (≈ 32.3 µM) and the IC50 [4] was > 20 µg/mL. For the same compound, the IC50 [5] was > 20 µg/mL, the IC50 [1] was 0.81 µg/mL (≈ 1.84 µM) and the IC90 [1] was 1.56 µg/mL (≈ 3.54 µM). The IC50 [6] was > 20 µg/mL and the IC50 [7] was 9.82 µg/mL (≈ 22.3 µM).
Work on NC12CC3CC(CC(C3)C1)C2 [AMANTADINE] yielded an IC50 [1] of 0.92 µg/mL (≈ 6.08 µM).
In the case of CC1=CC[C@@H]2C(C)(C)[C@@H](O)CC[C@@]2(C)[C@@H]1COc1ccc2ccc(=O)oc2c1 [CONFEROL], the IC50 [2] was 0.51 µg/mL (≈ 1.33 µM), the IC50 [3] was 6.83 µg/mL (≈ 17.9 µM) and the IC50 [4] was > 20 µg/mL. For the same compound, the IC50 [5] was 9.08 µg/mL (≈ 23.7 µM), the IC50 [1] was 0.47 µg/mL (≈ 1.23 µM) and the IC90 [1] was 0.83 µg/mL (≈ 2.17 µM). It also gave an IC50 [6] of 3.38 µg/mL (≈ 8.84 µM) and an IC50 [7] of 2.63 µg/mL (≈ 6.88 µM).
With COc1cccc2c1C(=O)c1c(O)c3c(c(O)c1C2=O)C[C@@](O)(C(=O)CO)C[C@@H]3O[C@H]1C[C@H](N)[C@H](O)[C@H](C)O1 [DOXORUBICIN] the IC50 [2] was 0.16 µg/mL (≈ 0.294 µM), the IC50 [3] was 0.14 µg/mL (≈ 0.258 µM) and the IC50 [5] was 0.35 µg/mL (≈ 0.644 µM). For the same compound, the IC50 [6] was 0.43 µg/mL (≈ 0.791 µM) and the IC50 [7] was 0.41 µg/mL (≈ 0.754 µM).
With C=C1CC[C@@H]2C(C)(C)[C@H](O)CC[C@@]2(C)[C@H]1COc1ccc2ccc(=O)oc2c1 [FARNESIFEROL A] the IC50 [2] was 14.9 µg/mL (≈ 38.9 µM), the IC50 [3] was 12.1 µg/mL (≈ 31.6 µM) and the IC50 [4] was 19 µg/mL (≈ 49.7 µM). For the same compound, the IC50 [5] was 15.8 µg/mL (≈ 41.3 µM), the IC50 [1] was 0.51 µg/mL (≈ 1.33 µM) and the IC90 [1] was 0.64 µg/mL (≈ 1.67 µM). It also gave an IC50 [6] of 15.6 µg/mL (≈ 40.7 µM) and an IC50 [7] of 7.66 µg/mL (≈ 20 µM).
Compound C/C(=C\COc1ccc2ccc(=O)oc2c1)CC[C@@H]1C(C)(C)[C@H]2CC[C@]1(C)O2 [FARNESIFEROL C] has an IC50 [1] of 0.29 µg/mL (≈ 0.758 µM) and an IC90 [1] of 0.5 µg/mL (≈ 1.31 µM).
With CCC(C)SSC/C=C/OS(C)=O (stereo not drawn) [FOETISULFIDE C] the IC50 [2] was > 20 µg/mL, the IC50 [3] was 16.5 µg/mL (≈ 68.5 µM) and the IC50 [4] was > 20 µg/mL. The IC50 [5] was 9.14 µg/mL (≈ 38 µM), the IC50 [6] was > 20 µg/mL and the IC50 [7] was 19.2 µg/mL (≈ 79.9 µM).
CC(C)=C1CC[C@H](C)[C@](C)(COc2ccc3ccc(=O)oc3c2)[C@H]1CCC(=O)O [GALBANIC ACID] gave an IC50 [1] of 0.45 µg/mL (≈ 1.13 µM).
For C[C@@H]1C[C@@H](O)[C@]2(C)[C@@H](C)C(=O)CC[C@H]2[C@]1(C)COc1ccc2ccc(=O)oc2c1 [KAMOLONOL], the IC50 [2] was > 20 µg/mL, the IC50 [3] was > 20 µg/mL and the IC50 [4] was > 20 µg/mL. The IC50 [5] was > 20 µg/mL, the IC50 [6] was > 20 µg/mL and the IC50 [7] was 17.9 µg/mL (≈ 45 µM).
For CC1=CC(=O)[C@@H]2C(C)(C)[C@H](O)CC[C@@]2(C)[C@@H]1COc1ccc2ccc(=O)oc2c1 [LIGUPERSIN A], the IC50 [1] was 0.86 µg/mL (≈ 2.17 µM) and the IC90 [1] was 1.75 µg/mL (≈ 4.41 µM).
With COC(=O)CC[C@H]1C(=C(C)C)CC[C@H](C)[C@]1(C)COc1ccc2ccc(=O)oc2c1 [METHYL GALBANATE] the IC50 [2] was 8.42 µg/mL (≈ 20.4 µM), the IC50 [3] was 19.1 µg/mL (≈ 46.3 µM) and the IC50 [4] was > 20 µg/mL. The IC50 [5] was > 20 µg/mL, the IC50 [1] was 0.26 µg/mL (≈ 0.63 µM) and the IC50 [6] was > 20 µg/mL. The IC50 [7] was 4.33 µg/mL (≈ 10.5 µM).
Compound C=C1CC[C@]2(C)C(C)(C)[C@@H](OC(C)=O)CC[C@]2(C)[C@H]1COc1ccc2ccc(=O)oc2c1 [POLYANTHININ] has an IC50 [2] of 10.4 µg/mL (≈ 23.8 µM), an IC50 [3] of 12.7 µg/mL (≈ 28.9 µM) and an IC50 [4] of 15.7 µg/mL (≈ 35.8 µM). The IC50 [5] was 12.3 µg/mL (≈ 28 µM), the IC50 [6] was 9.94 µg/mL (≈ 22.7 µM) and the IC50 [7] was 5.9 µg/mL (≈ 13.5 µM).
With COc1cc(C=O)ccc1O [VANILLIN] the IC50 [2] was > 20 µg/mL, the IC50 [3] was > 20 µg/mL and the IC50 [4] was > 20 µg/mL. The IC50 [5] was 16.4 µg/mL (≈ 108 µM), the IC50 [6] was 15.7 µg/mL (≈ 103 µM) and the IC50 [7] was > 20 µg/mL.
